HSV augment = increases HSV replication in cells; HSV replication augmentation in cells, fold increase; hit rate 0.005% among 220,000; maximum fold increase; in the data active = maximum fold increase above about 1.5; inconclusive = no clear call, values can overlap the other calls; tested in PC3 cells
ABCG2 block = human ABCG2 inhibition, ABCB1 as counter-screen; Q9UNQ0; inhibition, % at 6.6 µM; hit rate 0.1% among 190,000; IgMXP3 cells, JC-1 efflux, flow cytometry; AID 1325;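 active = inhibition above 80%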;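 also: 0% = DMSO and 100% = nicardipine control wells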
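Test system: IgMXP3 (ABCG2) plus far-red-tagged CCRF-Adr (ABCB1) cells. Reagent: JC-1 dye as substrate. Timing: 10 min exposure at 25 °C with rotation, no wash. Measured by: flow cytometric JC-1 green MFI at 530 nm. Read-out: percent efflux inhibition, scaled nicardipine 100% to DMSO 0%. Control set: nicardipine and DMSO wells.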
ABCB1 inh = human ABCB1 inhibition, ABCG2 as counter-screen. P08183. CCRF-Adr cells, JC-1 efflux, flow cytometry. inhibition, % at 6.6 µM. hit rate 0.067% among 190,000; in the data active = inhibition above about 40%;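 also: 0% = vehicle and 100% = reference inhibitor; higher value means more JC-1 retained so stronger ABCB1 efflux block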
Target sequence (P08183 whole entry, looked up): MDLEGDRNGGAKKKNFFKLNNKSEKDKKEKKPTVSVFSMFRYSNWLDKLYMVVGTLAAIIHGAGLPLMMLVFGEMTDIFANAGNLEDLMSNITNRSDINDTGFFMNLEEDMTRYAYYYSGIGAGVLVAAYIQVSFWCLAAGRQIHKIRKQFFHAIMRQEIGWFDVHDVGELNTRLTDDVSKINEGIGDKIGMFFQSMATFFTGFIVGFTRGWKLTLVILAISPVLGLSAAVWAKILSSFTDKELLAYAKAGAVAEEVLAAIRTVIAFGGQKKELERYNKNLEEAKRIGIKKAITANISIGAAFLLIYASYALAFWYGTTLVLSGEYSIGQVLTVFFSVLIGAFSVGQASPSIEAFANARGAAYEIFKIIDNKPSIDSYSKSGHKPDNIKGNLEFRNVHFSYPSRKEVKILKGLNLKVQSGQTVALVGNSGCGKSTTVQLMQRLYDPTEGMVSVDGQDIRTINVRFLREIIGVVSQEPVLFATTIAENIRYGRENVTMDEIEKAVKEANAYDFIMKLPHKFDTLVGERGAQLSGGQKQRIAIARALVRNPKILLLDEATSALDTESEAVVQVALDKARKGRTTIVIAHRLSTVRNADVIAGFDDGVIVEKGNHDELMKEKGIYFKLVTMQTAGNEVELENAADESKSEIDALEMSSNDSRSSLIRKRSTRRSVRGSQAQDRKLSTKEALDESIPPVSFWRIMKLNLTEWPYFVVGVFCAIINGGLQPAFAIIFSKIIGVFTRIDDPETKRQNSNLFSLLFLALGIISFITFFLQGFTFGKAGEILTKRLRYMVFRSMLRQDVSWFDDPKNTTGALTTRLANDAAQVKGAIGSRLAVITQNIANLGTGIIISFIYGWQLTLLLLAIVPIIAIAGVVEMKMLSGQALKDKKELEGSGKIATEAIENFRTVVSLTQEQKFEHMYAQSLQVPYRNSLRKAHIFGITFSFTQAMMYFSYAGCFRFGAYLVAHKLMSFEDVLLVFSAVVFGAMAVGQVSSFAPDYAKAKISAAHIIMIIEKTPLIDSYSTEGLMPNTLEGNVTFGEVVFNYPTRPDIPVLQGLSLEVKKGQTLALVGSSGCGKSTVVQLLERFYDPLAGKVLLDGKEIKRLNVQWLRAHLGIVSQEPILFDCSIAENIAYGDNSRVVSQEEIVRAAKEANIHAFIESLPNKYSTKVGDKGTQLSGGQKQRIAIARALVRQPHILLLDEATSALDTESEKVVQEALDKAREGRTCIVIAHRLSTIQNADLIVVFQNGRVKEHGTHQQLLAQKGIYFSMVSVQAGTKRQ
HMGR II inh = E. faecalis class II HMG-CoA reductase inhibition; purified E. faecalis HMGR, NADPH absorbance 340 nm kinetic; inhibition, % at 10 µM; hit rate 0.41% among 190,000; AID 1066;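 active = inhibition above a set limit, the median over all tested compounds plus 3 SD, cut at about 9.5% in these data; inconclusive = no clear call, values can overlap the other calls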;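 also: enzyme runs in reverse so mevalonate oxidation gives rising NADPH absorbance; 0% = complete reaction with DMSO and 100% = background rate lacking mevalonate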
Numbers without * were called inactive; i = inactive; ? = inconclusive; · = no result shown; + = active, no number. An excerpt weighted towards active compounds, which were near 0.49% of everything screened.

SMILES | HSV augment | ABCG2 block | ABCB1 inh | HMGR II inh
COc1ccc(CCN2C(=NC(C)=O)SC3CS(=O)(=O)CC32)cc1OC (centres undefined) | i | · | · | ·
CCN1/C(=C/C=C/c2oc3ccc(-c4ccccc4)cc3[n+]2CC)Oc2ccc(-c3ccccc3)cc21 | ? | · | + | -3
COc1ccc(S(=O)(=O)N(C)c2ccc(C(=O)N3CCCC3)cc2)cc1 | i | 2 | 0 | 9.7*
COC(=O)C1=C(C)N(C)C(=S)N(C)C1c1ccc(OC)cc1 (centres undefined) | i | 0 | 0 | 12*
O=C(NCC1CCCN(C(=O)c2cscn2)C1)c1ccccc1Cl (centres undefined) | i | 1 | 0 | 10*
CNC(=O)/C(C#N)=C/c1c(N(Cc2ccccc2)Cc2ccccc2)nc2ccccn2c1=O | i | 4 | 4 | 3
CC(C)CCC(O)(CCC(C)C)C(=O)NNc1ccccc1 | i | 2 | 0 | 4
CCOC(=O)c1cc(-c2ccc(C)cc2)n(CCC(=O)NC(C)CC)c1C (centres undefined) | i | 5 | 2 | -6
CCOC(=O)Cn1c(C)cc(=O)c2cccc(C)c21 | i | 3 | 1 | 12*
COc1cc(CC2COC(c3ccc(O)c(OC)c3)C2COC(C)=O)ccc1O (centres undefined) | i | · | · | ·
Cc1ccc(Cn2c(=N)c(C(=O)NCc3ccco3)cc3c(=O)n4ccccc4nc32)cc1 | · | 5 | 2 | -6
Oc1ccc(C2=Nn3c(nnc3-c3ccco3)SC2)cc1O | · | -20 | -2 | 12*
COC(=O)C1=C(C)N(C)C(C)=C(C(=O)OC)C1c1ccc(C(=O)OC)cc1 | i | 3 | 2 | -3
Cc1ccc(OCC(=O)n2nc(C)cc2C)c(Br)c1 | i | 8 | 0 | 0
COc1ccc(CC(=O)OCc2cc(=O)n3cc(Br)ccc3n2)cc1OC | i | 3 | 1 | 17*
OCCC1CN(Cc2cccs2)CCN1Cc1ccccc1 (centres undefined) | i | -2 | -2 | 15*
Cn1c(CO)cnc1SCc1c(Cl)cccc1Cl | i | 4 | 1 | 0
Cc1cc(C)n(C(=O)COc2ccccc2C)n1 | i | 0 | 0 | 13*
O=C(NCc1csc2ccccc12)Nc1cc(Cl)cc(Cl)c1 | i | · | · | ·
CC(=O)c1ccc(NC(=O)CSc2ccc3nnc(-c4cccnc4)n3n2)cc1 | i | -1 | 0 | -1
Cc1cc(C(=O)N[C@H](c2ccccc2)[C@@]2(C)C[C@@H]2[C@@H](C)C(=O)Nc2ccc3ccccc3c2)no1 | i | 0 | 2 | 25*
CC1CN(C(=O)CSc2nnc(-c3ccncc3)n2-c2ccccc2)CC(C)O1 (centres undefined) | i | 2 | 0 | -2
COCCn1c(=N)c(C(=O)NCc2ccco2)cc2c(=O)n3cc(C)ccc3nc21 | i | 0 | 0 | 17*
COc1cccc(CN2CCN(C3CCN(c4ccccc4C)CC3)CC2CCO)c1 (centres undefined) | i | 0 | 1 | 11*
Cc1cc(=O)c2ccc3ccccc3c2[nH]1 | · | 1 | 0 | 1
SMILES | HSV augment | ABCG2 block | ABCB1 inh | HMGR II inh
O=C(NCc1n[nH]c(=S)n1-c1ccccc1)c1cccs1 | i | 18 | 1 | 12*
Cc1cc(=O)c2cccc(Br)c2[nH]1 | i | 5 | 0 | 12*
CC(C)CC(O)(CC(C)C)C(=O)NNc1ccccc1 | i | 3 | 0 | 15*
C=CCN(CC=C)C(=O)Cn1cnc([N+](=O)[O-])n1 | i | 0 | 0 | -4
O=C([C@@H]1CC=C[C@@H]2CCN(C3CC3)C(=O)[C@@H]21)N1CCN(c2ccccc2)CC1 | i | · | · | ·
CCOC(=O)C1=C(COc2ccc(F)cc2Cl)NC(=O)NC1c1cc(C)ccc1C (centres undefined) | i | 3 | 1 | 24*
Cc1cc(C)n(CC(O)COc2ccccc2)n1 (centres undefined) | i | 2 | 0 | 3
C/C(CCN1CCc2nc(-c3ccccc3)c(-c3ccccc3)cc2C1)=N\O[C@@H](C)c1cn([C@H](CO)Cc2ccccc2)nn1 | · | -3 | 2 | 10.0*
Cc1cc(C)c2[nH]c(=O)c(CN(Cc3cccnc3)C(=S)NCCCN(C)C)cc2c1 | i | 2 | 0 | -4
CCN(CC)c1ccc(/C=C2\C(=O)c3ccc(C(=O)O)cc3C2=O)cc1 | ? | 135* | 88* | -2
CCOC(=O)Cn1c(=O)cc(C)c2cccc(C)c21 | i | 9 | 1 | -1
Cc1cccc(CSc2nc3ccncc3n2CC(=O)Nc2cc(C)cc(C)c2)c1 | i | 4 | -1 | 12*
COc1ccc(NS(=O)(=O)c2ccc(NC(=O)c3cnn4c(C(F)F)cc(-c5ccc(C)cc5)nc34)cc2)cc1 | i | -1 | 0 | -7
CC(C)(CO)NC(=O)CC1C(=O)NCCN1CC(c1ccccc1)c1ccccc1 (centres undefined) | i | 0 | 0 | 10*
CCN(CC)c1ccc2cc(-c3nc(-c4ccc(OC)cc4)cs3)c(=O)oc2c1 | ? | + | + | -3
COc1cc(NS(=O)(=O)c2ccc(NC(=S)NC(=O)CC(C)C)cc2)nc(OC)n1 | i | 1 | 0 | 13*
C=CCOc1c(Br)cc(CNc2nccs2)cc1OC | i | 3 | 0 | 14*
COc1ccc(Cc2cnc(N)s2)cc1 | i | 1 | 0 | 1
NC(=O)CSc1nnc(-c2ccc([N+](=O)[O-])cc2)o1 | i | 1 | 0 | 14*
O=C(CN1C(=O)NC(Cc2ccccc2)C1=O)Nc1ccc(F)cc1 (centres undefined) | i | 1 | 1 | -1
COC(=O)c1sccc1NC(=O)c1ccc(OC)cc1OC | i | 3 | 1 | -4
Cc1ccc(NC(=O)CN2C(=O)NC(Cc3ccccc3)C2=O)c(Br)c1 (centres undefined) | i | 9 | 1 | 10*
COc1ccc(-c2nc3ccc(N4CCCC4)cc3c(=O)[nH]2)cc1OC | · | 30 | 3 | -1
Cn1c(CO)cnc1SCc1ccc(F)cc1 | i | 2 | 0 | 15*
CC1CN(C(=O)CSc2nnc(-c3ccc(Cl)cc3)n2C)CC(C)O1 (centres undefined) | i | 6 | 0 | 12*
SMILES | HSV augment | ABCG2 block | ABCB1 inh | HMGR II inh
CCC1=C[C@H]2CN(C1)Cc1c([nH]c3ccccc13)[C@@](C(=O)OC)(c1cc3c(cc1OC)N(C)[C@H]1[C@@](O)(C(=O)OC)[C@H](OC(C)=O)[C@]4(CC)C=CCN5CC[C@]31[C@@H]54)C2 | i | · | · | ·
Cc1cc(C)n(CC(O)COc2ccccc2C)n1 (centres undefined) | i | 0 | 0 | 12*
O=C(NCC1CCCN(C(=O)c2cscn2)C1)c1ccc(-c2ccccc2)cc1 (centres undefined) | i | 1 | -3 | 1
CCC(C)NC(=O)CCn1c(-c2ccc(F)cc2)cc(C(C)=O)c1C (centres undefined) | i | 3 | 0 | 9.7*
O=C(Cc1c(Cl)cccc1Cl)Nc1cccnc1 | i | 10 | 1 | -1
OCCC1CN(Cc2cnc(-c3ccccc3)s2)CCN1Cc1ccccc1 (centres undefined) | i | 1 | 2 | 0

Assay outcomes from PubChem.
